The test system of assay [1] is A549. As to the kind of experiment: Cytotoxicity against human A549 cells assessed as cell viability at 1 uM by SRB assay. Format: functional. Particulars: read-out: Activity. In short, it runs like this: (§1)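 Modified sulforhodamine B (SRB) protein-stain assay. Each human cancer line was exposed to 1, 10 and 100 µM of each isolated root constituent. The read-out is relative cell viability (%), reported as mean ± error.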
A general note: The SRB assay estimates cell density from bound dye.

Assay [2] has as its system HeLa. As to the kind of experiment: Cytotoxicity against human HeLa cells by SRB assay. Format: functional, cell-based.
Assay [3] deals with HeLa. As to the kind of experiment: Cytotoxicity against human HeLa cells assessed as cell viability at 1 uM by SRB assay. The assay is classed as functional. Particulars: read-out: Activity. Put shortly:
as §1

The subject of assay [4] is A549. The experiment in a line: Cytotoxicity against human A549 cells assessed as cell viability at 100 uM by SRB assay. The assay is classed as functional. To be noted: read-out: Activity. In short, it runs like this:
as §1

For assay [5], the system named is A549. The experiment in a line: Cytotoxicity against human A549 cells assessed as cell viability at 10 uM by SRB assay. Format: functional. Particulars: read-out: Activity. In short, it runs like this:
as §1

Assay [6] relates to HeLa. As to the kind of experiment: Cytotoxicity against human HeLa cells assessed as cell viability at 100 uM by SRB assay. Format: functional. Particulars: read-out: Activity. In short, it runs like this: as §1
Assay [7] concerns HeLa. As to the kind of experiment: Cytotoxicity against human HeLa cells assessed as cell viability at 10 uM by SRB assay. The assay is classed as functional. Particulars: read-out: Activity. Put shortly:
as §1

By IC50 is commonly meant the concentration at which inhibition is half-maximal. High values mean weaker potency, low ones greater potency. Consider `CC1=CC(=O)[C@@H](O)[C@]2(C)[C@H]3[C@@H](O)[C@H](O)[C@H](C)[C@]4(O)[C@@H](O)C(=O)O[C@H](C[C@@H]12)[C@]34C`, for which the viability at 1 µM amounted to 99.5% in the assay with A549 [1] and 101% in the assay with HeLa [3]. The compound also displayed an IC50 in the assay on HeLa [2] of 48.2 µM. Besides, the viability at 100 µM worked out at 43.3% in the assay with A549 [4] and 21% in the assay on HeLa [6]. The viability at 10 µM was 86.4% in the assay on A549 [5] and 71.6% in the assay on HeLa [7].
Turning to `CC1=CC(=O)O[C@H]1[C@@]1(C)C[C@H]2OC(=O)[C@H](O)[C@@]3(O)[C@@H](C)C(=O)C(O)=C1[C@@]23CO`, the viability at 1 µM with A549 [1] and with HeLa [3] was 102% each time. In addition, the viability at 100 µM with A549 [4] was 103%; in the assay with HeLa [6], 106%. Also, the viability at 10 µM was 104% in the assay with A549 [5] and 103% in the assay on HeLa [7].
As for `CC1=CC(=O)O[C@H]1[C@@]1(C)C[C@H]2OC(=O)[C@H](O)[C@@]3(O)[C@H](C)C(=O)C(O)=C1[C@@]23CO`, the values for the viability at 1 µM in the assay with A549 [1] and in the assay on HeLa [3] were 101% and 102%, respectively. Moreover, the viability at 100 µM was found to be 104% with A549 [4] and 106% with HeLa [6]. For the same compound, the viability at 10 µM in the assay with A549 [5] and with HeLa [7] was 104% throughout.
On to `C=C1C(=O)C(O)=C2[C@@](C)([C@@H]3OC(=O)C=C3C)C[C@H]3OC(=O)[C@H](O)[C@]1(O)[C@@]23CO`, for which the viability at 1 µM with A549 [1] is 100%; with HeLa [3] it was 102%. Besides, the viability at 100 µM amounted to 100% in the assay on A549 [4] and 101% in the assay with HeLa [6]. For the same compound, the viability at 10 µM in the assay on A549 [5] was found to be 102%; with HeLa [7] it was 104%.
In the case of `C[C@H]1[C@H]2OC(=O)[C@@H]1[C@]1(C)C(=O)C=C3[C@@](C)(O)C[C@H](O)[C@@H](O)[C@]3(C)C1[C@H]2O` (some centres not stated), the results for the viability at 1 µM with A549 [1] and with HeLa [3] were 96.6% and 101%, respectively. Also, the viability at 100 µM is 101% with A549 [4] and 102% in the assay with HeLa [6]. The viability at 10 µM in the assay on A549 [5] and in the assay with HeLa [7] was 102% throughout.
With `CC1=C2C[C@H]3OC(=O)[C@H](O)[C@@]4(O)[C@@H](C)[C@]5(O)C(=O)OC[C@]34C5[C@@]2(C)[C@H](O)[C@@H](O)C1` (some centres not stated), the viability at 1 µM worked out at 103% in the assay on A549 [1] and 106% in the assay on HeLa [3]. Further, the viability at 100 µM in the assay with A549 [4] and in the assay on HeLa [6] was 103% in each case. The viability at 10 µM in the assay on A549 [5] came to 103%; in the assay with HeLa [7], 105%.
For the compound `CC1=CC(=O)O[C@H]1[C@@]1(C)C[C@H]2OC(=O)[C@H](O)[C@@]3(O)[C@@H](C)[C@@H](O)[C@H](O)[C@H]1[C@@]23C`, the viability at 1 µM is 102% in the assay on A549 [1] and 104% with HeLa [3]. The viability at 100 µM in the assay on A549 [4] was determined as 100%; in the assay with HeLa [6] it was 103%. In addition, the viability at 10 µM in the assay with A549 [5] worked out at 102%; in the assay on HeLa [7], 104%.
Take `CC1=CC(=O)[C@@H](O)[C@]2(C)[C@H]3[C@]4(O)OC[C@@]35[C@@H](C[C@@H]12)OC(=O)[C@H](O)[C@@]5(O)[C@]1(CO1)[C@H]4O`: the viability at 1 µM in the assay with A549 [1] came out at 96.2%; in the assay with HeLa [3], 101%. Besides, the viability at 100 µM came out at 99.1% with A549 [4] and 61.7% in the assay with HeLa [6]. The viability at 10 µM in the assay on A549 [5] came to 102%; with HeLa [7] it was 101%.
`C=C1C[C@H](O)[C@@H](O)[C@]2(C)[C@H]3[C@@H](O)[C@H](O)[C@H](C)[C@@H]4C(=O)O[C@H]([C@H](O)[C@@H]12)[C@]34C`: the viability at 1 µM amounted to 96.8% in the assay on A549 [1] and 99.7% with HeLa [3]. The viability at 100 µM in the assay on A549 [4] was 101%; with HeLa [6] it was 98.7%. In addition, the viability at 10 µM in the assay with A549 [5] and in the assay with HeLa [7] was 101% each time.
For the compound `CC1=CC(=O)[C@@H](O)[C@]2(C)[C@H]3[C@@H](O)[C@H](O)[C@H](C)[C@]4(O)[C@@H](O)C(=O)O[C@H](C[C@@]12O)[C@]34C`, the viability at 1 µM worked out at 99.8% in the assay with A549 [1] and 101% in the assay on HeLa [3]. For the same compound, the viability at 100 µM with A549 [4] is 99.3%; in the assay on HeLa [6], 100%. Moreover, the viability at 10 µM was 101% in the assay on A549 [5] and 103% in the assay on HeLa [7].
On to `COc1cccc2c1C(=O)c1c(O)c3c(c(O)c1C2=O)C[C@@](O)(C(=O)CO)C[C@@H]3O[C@H]1C[C@H](N)[C@@H](O)[C@H](C)O1` [EPIRUBICIN], for which the results for the viability at 10 µM in the assay with A549 [5] and with HeLa [7] were 0.61% and 24.3%, respectively.
Regarding `CC1=CC(=O)[C@@H](O)[C@@]2(C)[C@H]1CC(=O)[C@@]1(C)[C@H]3C(=O)O[C@H]([C@@H]3C)[C@H](O)[C@@H]12` [EURYCOMALACTONE], the viability at 1 µM in the assay with A549 [1] is 101%; with HeLa [3] it was 105%. In addition, the viability at 100 µM in the assay with A549 [4] was 41.5%; with HeLa [6] it was 44.5%. The viability at 10 µM was found to be 71.5% in the assay with A549 [5] and 77.7% with HeLa [7].
In the case of `C=C1[C@@H](O)[C@@]2(O)OC[C@]34[C@H]2[C@@]2(C)[C@H](O)C(=O)C=C(C)[C@@H]2C[C@H]3OC(=O)[C@H](O)[C@@]14O` [EURYCOMANONE], the values for the viability at 1 µM in the assay with A549 [1] and in the assay with HeLa [3] were 96.8% and 101%, respectively. In addition, the viability at 100 µM in the assay on A549 [4] stood at 87.2%; with HeLa [6] it was 47%. For the same compound, the values for the viability at 10 µM with A549 [5] and in the assay with HeLa [7] were 101% and 97.5%, respectively.
With `CC1=CC(=O)[C@@H](O)[C@@]2(C)[C@H]1[C@@H](O)[C@H]1OC(=O)C3[C@@H](C)[C@H](O)[C@H](O)[C@H]2[C@]31C` (some centres not stated) [LONGILACTONE], the values for the viability at 1 µM in the assay with A549 [1] and in the assay with HeLa [3] were 99.7% and 101%, respectively. The results for the viability at 100 µM with A549 [4] and in the assay with HeLa [6] were 66.1% and 66.9%, respectively. Also, the values for the viability at 10 µM with A549 [5] and in the assay on HeLa [7] were 99.8% and 102%, respectively.
In the case of `CC1=CC(=O)[C@@H](O)[C@]2(C)[C@H]3[C@]4(O)OC[C@@]35[C@@H](C[C@@H]12)OC(=O)[C@H](O)[C@@]5(O)[C@H](C)[C@H]4O` [PASAKBUMIN C], the viability at 1 µM stood at 99.2% with A549 [1] and 99.8% with HeLa [3]. Also, the viability at 100 µM in the assay on A549 [4] is 99.8%; in the assay with HeLa [6], 101%. For the same compound, the results for the viability at 10 µM with A549 [5] and in the assay with HeLa [7] were 101% and 102%, respectively.
